For data set [1], the system named is Mycobacterium tuberculosis. The data set can be described thus: Antitubercular activity against MDR Mycobacterium tuberculosis X23 incubated for 1 to 9 days by inverted microscopic analysis. It is filed as functional.
Data set [2] is described as follows: Cytotoxicity against human HaCaT cells assessed as cell survival rate at 16 uM after 24 hrs by MTT assay. Format: cell-based. Conditions: read-out: Survival. Put shortly: (§1)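 Cells treated for 24 h with test agent (0–400 μM) or rifampicin (0–16 μM), then MTT assay. Survival taken as A570 of treated cells over A570 of untreated cells, as a percentage. Average of triplicates from three independent experiments.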
A general note: Formazan colour is commonly taken as a measure of viable cells.

A short description of data set [3]: Cytotoxicity against human MRC5 cells assessed as cell survival rate at 16 uM after 24 hrs by MTT assay. Format: cell-based. Conditions: read-out: Survival. Put shortly: as §1
Data set [4] has as its system Mycobacterium tuberculosis. The data set can be described thus: Antitubercular activity against XDR Mycobacterium tuberculosis X24 incubated for 1 to 9 days by inverted microscopic analysis. It is filed as functional. In a few lines:
(§2)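 Bacteria immobilised in 0.5% agarose within microfluidic channels of a 96-well chip. Compound (0–632 μM; rifampicin 0–19.4 μM) supplied in Middlebrook 7H9 with 10% OADC and allowed to diffuse in. Incubated at 37 °C; channel boundary imaged by inverted microscopy (40×) at 1, 3, 5, 7 and 9 days. MIC90 taken as lowest concentration giving 90% growth inhibition. Triplicate.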

Data set [5] in a line: Cytotoxicity against mouse NIH/3T3 cells assessed as cell survival rate at 16 uM after 24 hrs by MTT assay. To be noted: read-out: Survival. It is filed as cell-based, NIH3T3. In a few lines:
as §1

The subject of data set [6] is Mycobacterium tuberculosis. The data set can be described thus: Antitubercular activity against Mycobacterium tuberculosis H37Rv P887 incubated for 1 to 9 days by inverted microscopic analysis. Format: functional. Put shortly: as §2
In data set [7] the test system is Mycobacterium tuberculosis. The data set can be described thus: Antitubercular activity against XDR Mycobacterium tuberculosis X59 incubated for 1 to 9 days by inverted microscopic analysis. It is filed as functional. Put shortly: as §2

≈ marks a conversion by molar mass, not a printed value. Calls of active or inactive are those of the source. No cut-off for these calls is given here.

A word on the MIC90: it is an inhibitory concentration at the 90% level, which refers to growth in some studies and to a panel of isolates in others. In the case of `CO[C@H]1/C=C/O[C@@]2(C)Oc3c(C)c(O)c4c(O)c(c(/C=N/N5CCN(C)CC5)c(O)c4c3C2=O)NC(=O)/C(C)=C\C=C\[C@H](C)[C@H](O)[C@@H](C)[C@@H](O)[C@@H](C)[C@H](OC(C)=O)[C@@H]1C` [RIFAMPIN], the MIC90 result in data set [1], in data set [4] and in data set [7] was “inactive” each time. Further, the values for the viability at 24 h, 16 µM in data set [2], in data set [3] and in data set [5] were 55%, 53% and 62%, respectively. Also, the MIC90 in data set [6] worked out at 0.61 µM (≈ 0.502 µg/mL).
